The values below come from PMC4519694 (Nature neuroscience, 2015).

One test relates to DARPP-32 (Thr34). The test can be described thus: Phospho-Thr34 DARPP-32 in striatal slices. Type of test: cell-based, mouse. As to conditions: 50 µM roscovitine, n = 3-6. Summed up:
(§1)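 Acute mouse striatal slices were exposed to test compound and analysed by quantitative immunoblotting. Phospho-specific signals were normalized to the corresponding total-protein blots, and loading to β-actin, GAPDH and/or coomassie staining. Values are mean ± s.e.m.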

For test [1], the system named is AMPA receptor subunit GluR1 (Ser845). Nature of the test: Phospho-Ser845 GluR1 in striatal slices. Type of test: cell-based, mouse. The settings on record: 50 µM roscovitine, n = 3-6. Summed up:
as §1

The subject of the next test is synapsin (Ser9). The test can be described thus: Phospho-Ser9 synapsin in striatal slices. It counts as cell-based, mouse. The settings on record: 50 µM roscovitine, n = 3-6. In outline: (§2)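 Acute mouse striatal slices, drug-treated, analysed by quantitative immunoblot. Phospho-specific signals normalized to the matching total-protein blot; loading normalized to β-actin, GAPDH and/or Coomassie. The PDE4 PKA-site antibody was an affinity-purified polyclonal, phosphorylation state-specific. Mean ± s.e.m.; t-test or ANOVA with Bonferroni post hoc.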

In another test the test system is CREB (Ser133). The test can be described thus: Phospho-Ser133 CREB in striatal slices. Type of test: cell-based, mouse. The settings on record: 50 µM roscovitine, n = 3-6. In outline: as §2
The next test has as its system PDE. Nature of the test: PDE activity in striatal lysates. It counts as biochemical, mouse. The settings on record: n = 4 slices.
The subject of the next test is cAMP in striatal slices. The test can be described thus: cAMP level in striatal slices. Type of test: cell-based, mouse.
In another test the test system is PDE4 (PKA site). The test can be described thus: PDE4 phosphorylation at the PKA site in striatal slices. It counts as cell-based, mouse. In outline: as §2
Another test concerns mice. Nature of the test: Forced swim test. Type of test: in vivo, mouse. As to conditions: infusion into NAc, two-trial FST, n = 5-7 (Supplementary Fig. 12c). Summed up: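 Bilateral stereotaxic infusion into NAc under isoflurane (AP +1.50 mm from bregma, ML ±1.4 mm, DV −3.90 mm), 1 µl per hemisphere of peptide (115 µM) or PKA inhibitor (45 µM). Testing followed 90 min after peptide or 45 min after inhibitor. Mice aged 10–12 weeks swam in a glass cylinder of 25°C water for 10 min, then 8 min 24 h later. Two researchers, blind to treatment, scored immobility at 2–6 min.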

For another test, the system named is NMDA receptor. Nature of the test: NMDA receptor current, whole-cell recording in striatal neurons. The settings on record: D-APV 50 µM; NMDA 100 µM; -70 mV. It counts as cell-based, mouse.
In test [2] the target is PDE4B1 phosphorylation by Cdk5 (Homo sapiens, UniProt Q00535). The test can be described thus: In vitro Cdk5-dependent phosphorylation of PDE4. Type of test: biochemical, rat.
The subject of the next test is animals. As to conditions: ref [35]–[37]; cited from earlier work.
The test system of the next test is humans. The settings on record: ref [35]–[37]; cited from earlier work.
The next test has as its system PDE4. As to conditions: ref [35]–[37]; cited from earlier work.
Another test relates to PDE4B1 (PKA site). The test can be described thus: PKA-mediated PDE4 phosphorylation in PC12 cells. Type of test: cell-based. As to conditions: FSK 10 µM, n = 8 reactions, WT vs S145A at 3 min *P = 0.0241, at 15 min ***P < 0.0001.

Peptide text beside a SMILES is read from it.

Chain of PDE4B1 phosphorylation by Cdk5 (Q00535 whole entry): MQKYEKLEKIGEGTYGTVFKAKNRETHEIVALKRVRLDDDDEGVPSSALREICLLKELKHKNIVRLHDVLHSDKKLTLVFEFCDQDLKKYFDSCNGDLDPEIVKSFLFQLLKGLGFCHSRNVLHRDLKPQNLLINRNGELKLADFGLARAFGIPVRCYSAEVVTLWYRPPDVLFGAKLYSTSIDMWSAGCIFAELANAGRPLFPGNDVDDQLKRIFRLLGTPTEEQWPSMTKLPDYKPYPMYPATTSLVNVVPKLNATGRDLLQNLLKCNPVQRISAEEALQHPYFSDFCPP
Chain of PDE4B1 phosphorylation by Cdk5 (Q15078 99-307 partner limits assumed): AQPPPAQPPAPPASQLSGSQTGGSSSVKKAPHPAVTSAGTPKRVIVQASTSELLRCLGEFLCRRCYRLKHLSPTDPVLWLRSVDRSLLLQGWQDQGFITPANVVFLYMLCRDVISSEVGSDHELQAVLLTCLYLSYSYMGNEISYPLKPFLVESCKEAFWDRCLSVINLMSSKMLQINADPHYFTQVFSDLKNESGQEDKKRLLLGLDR

Take `CC[C@H](CO)Nc1nc(NCc2ccccc2)c2ncn(C(C)C)c2n1` [roscovitine]: the “phosphorylation of DARPP-32 (Thr34)” value with DARPP-32 (Thr34) was “increased phosphorylation”. The “phosphorylation of GluR1 (Ser845)” value in test [1] is given as “increased phosphorylation”. For the same compound, in the test with synapsin (Ser9), the “PKA-dependent phosphorylation of synapsin (Ser9)” value is reported as “induced PKA-dependent phosphorylation”. For the same compound, the “PKA-dependent phosphorylation of CREB (Ser133)” value with CREB (Ser133) is reported as “induced PKA-dependent phosphorylation”. Also, the PDE activity result in the test with PDE (roscovitine 10 µM, *P = 0.011) is recorded as “attenuates PDE activity”; with PDE (roscovitine 50 µM, **P = 0.0037), “attenuates PDE activity”. Further, the cAMP level result with cAMP in striatal slices (Ros, n = 3 slices, *P = 0.0216) is “increase cAMP to similar levels”.

On to `CCNC(=O)[C@H]1O[C@@H](n2cnc3c(N)nc(NCCc4ccc(CCC(=O)O)cc4)nc32)[C@H](O)[C@@H]1O` [CGS21680], for which, in the test on PDE4 (PKA site) (5 µM, 2 min, Cdk5 cKO striatum, n = 4 slices from 2 mice, WT CGS vs cKO CGS *P = 0.0354), the “PKA-mediated PDE4 phosphorylation in response to CGS21680” value is reported as “Loss of PKA-mediated PDE4 phosphorylation”.

For the compound `Oc1cc2c(c(Cl)c1O)CCNCC2c1ccccc1` (centres unmarked) [SKF81297], in the test on cAMP in striatal slices (SKF81297 (1 µM, 10 min unless stated otherwise), n = 4 slices, **P = 0.0030), the cAMP level result is recorded as “increase cAMP to similar levels”.

Take “RRRRRRR- ESFLYRSDSDYDLSPKAM [poly-arginine tagged PDE4 peptide]”: in the test with mice, the FST performance result is on record as “analogical effect on FST performance”.

For the compound `N[C@H](CCCP(=O)(O)O)C(=O)O` [D-APV], in the test with NMDA receptor, the NMDA-evoked current result is given as “blocked”.

With `CC[C@H](C)[C@H](NC(=O)[C@H](CCCCN)NC(=O)[C@@H](NC(=O)[C@H](CCC(N)=O)NC(=O)[C@@H](N)CCCNC(=N)N)[C@@H](C)CC)C(=O)N[C@@H](Cc1c[nH]c2ccccc12)C(=O)N[C@@H](Cc1ccccc1)C(=O)N[C@@H](CCC(N)=O)C(=O)N[C@@H](CC(N)=O)C(=O)N[C@@H](CCCNC(=N)N)C(=O)N[C@@H](CCCNC(=N)N)C(=O)N[C@@H](CCSC)C(=O)N[C@@H](CCCCN)C(=O)N[C@@H](Cc1c[nH]c2ccccc12)C(=O)N[C@@H](CCCCN)C(=O)N[C@@H](CCCCN)C(=O)N[C@@H](CCC(=O)O)C(=O)N[C@@H](CO)C(=O)N[C@@H](Cc1ccccc1)C(=O)N[C@@H](CC(C)C)C(=O)N[C@@H](Cc1ccc(O)cc1)C(=O)N[C@@H](CCCNC(=N)N)C(=O)N[C@@H](CO)C(=O)N[C@@H](CC(=O)O)C(=O)N[C@@H](CO)C(=O)N[C@@H](CC(=O)O)C(=O)N[C@@H](Cc1ccc(O)cc1)C(=O)N[C@@H](CC(=O)O)C(=O)N[C@@H](CC(C)C)C(=O)N[C@@H](CO)C(=O)N1CCC[C@H]1C(=O)N[C@@H](CCCCN)C(=O)N[C@@H](C)C(=O)N[C@@H](CCSC)C(=O)O` [PDE4-siP] (H-RQIKIWFQNRRMKWKKESFLYRSDSDYDLSPKAM-OH), 13 µM corresponded to half-maximal inhibition in test [2] (IC50).

With `COc1ccc(C2CNC(=O)C2)cc1OC1CCCC1` (centres unmarked) [rolipram, 4-[3-(cyclopenotoxyl)-4-methoxyphenyl]-2-pyrrolidone], the “behavioral responses to stressors” value in the test with animals is listed as “affect behavioral responses to stressors in animals”. Besides, the antidepressant activity entry in the test on humans is reported as “have antidepressant activity in humans”. The cAMP result with PDE4 was “elevate cAMP”.

As for `C=C[C@@]1(C)CC(=O)[C@]2(O)[C@@]3(C)[C@@H](O)CCC(C)(C)[C@@H]3[C@H](O)[C@H](OC(C)=O)[C@@]2(C)O1` [forskolin], in the test on PDE4 (PKA site) (striatal slices (Supplementary Fig. 1e)), the “PDE4 phosphorylation by PKA” value is “increased PDE4 phosphorylation by PKA”. In addition, in the test on PDE4B1 (PKA site), the “PKA-mediated PDE4 phosphorylation after forskolin, S145A PDE4B1 versus WT” value is given as “reduced PKA-mediated PDE4 phosphorylation”.
